Assay outcomes (PubChem BioAssay)
Compounds with a hit are over-represented: about 1.4% of the library has one in this group of screens.
HCV NS3 hel inh: HCV NS3 helicase inhibition; NS3 helicase DNA unwinding, Cy5 molecular beacon fluorescence; 290,000 compounds, 0.56% hits; inhibition, % at 10.9 µM; AID 1800;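 active = inhibition above the mean of all tested compounds plus 3 SD, set per campaign, cut at about 35% in these data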
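System: NS3 helicase fragment of HCV / Schedule: 1 h at 25 °C / Control set: DMSO alone as 0% and 110 µM thioflavine S as 100% / Reagent: Cy5/quencher beacon DNA duplex and ATP to start / Technique: Cy5 fluorescence / Replication: singlicate / Evaluation: % inhibition of end-to-start signal ratio versus controls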
CTSL1 counter: counter-screen for PFM18AAP inhibitors: inhibitors of F. hepatica cathepsin L1; recombinant F. hepatica cathepsin L1, Z-Leu-Arg-MCA fluorescence; inhibition, % at 5.96 µM; 300,000 compounds, 0.49% hits;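 active = inhibition above the mean of all tested compounds plus 3 SD, set per screening campaign, cut at about 17% in these data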
EBNA-1 inhibitor: blocks EBNA-1 binding to DNA; inhibition, % at 14.8 µM; 300,000 compounds, 0.34% hits; EBNA-1 DNA binding, fluorescence polarization; in the data active = inhibition above about 28%
ZTA DNA inh: ZTA (EBV) inhibition in EBNA-1 counter-screen. P03206. AID 2234. 320,000 compounds, 0.15% hits. inhibition, % at 11 µM. ZTA-DNA binding, fluorescence polarization; in the data active = inhibition above about 33%
Target sequence (P03206 whole entry, looked up): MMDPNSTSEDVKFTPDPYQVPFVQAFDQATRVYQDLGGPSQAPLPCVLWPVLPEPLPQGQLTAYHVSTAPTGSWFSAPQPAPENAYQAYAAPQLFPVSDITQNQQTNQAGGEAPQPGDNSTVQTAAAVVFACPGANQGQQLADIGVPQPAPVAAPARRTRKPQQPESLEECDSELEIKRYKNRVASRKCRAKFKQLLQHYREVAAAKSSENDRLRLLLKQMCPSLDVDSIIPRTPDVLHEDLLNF
A number is an active result; n = inactive; x = not tested or not shown.

SMILES	HCV NS3 hel inh	CTSL1 counter	EBNA-1 inhibitor	ZTA DNA inh
COc1ccc(OC)c(NC(=O)c2ccc(Cl)cc2)c1	n	49	n	n
CCOC(=O)/C=C1\CC(=O)Nc2cc(C)c(C)cc2N1	n	n	n	n
COc1cc(CN(CC2CCCO2)C(=O)c2cccs2)cc(OC)c1OC (centres undefined)	n	18	n	n
COc1cccc(CNC(=O)C2CCC(CNc3nc(=S)[nH]c4ccccc34)CC2)c1 (centres undefined)	n	n	n	n
Cc1ccc(C(=O)N/C(=C/c2ccco2)C(=O)OCN2C(=O)c3ccccc3C2=O)cc1	n	43	n	n
COc1ccc(C(=O)Nc2ccccc2C(=O)NC(C(=O)NCc2ccco2)C(C)C)cc1 (centres undefined)	n	48.4	n	n
O=C(/C=C/c1ccccc1)NC(NC(=S)Nc1cccc(Cl)c1)C(Cl)(Cl)Cl (centres undefined)	n	18.0	n	n
COC(=O)/C=C1\SC(=Nc2ccccc2)NC1=O	n	n	n	n
O=C(CCCCCn1c(=S)[nH]c2ccc(N3CCOCC3)cc2c1=O)NCCc1ccccc1	n	n	n	n
COc1ccc2nc(C)cc(SCC(=O)N/N=C/c3ccc(O)cc3O)c2c1	n	n	n	n
CC(=O)c1c(-c2ccccc2)[nH]c2ccccc12	n	n	n	n
COc1cc(/C=C2\CCC(C3CCCC3)C2=O)cc(OC)c1OC (centres undefined)	n	27.4	n	n
COC(=O)c1ccc2nc(NC(=O)CSCC(=O)OCC(=O)c3ccccc3)sc2c1	n	n	n	n
Cc1cnc(NC(=O)c2cccs2)s1	n	n	n	n
CC1CCCCN1C(=O)CCn1c(=S)oc2ccccc21 (centres undefined)	n	n	n	n
CCOC(=O)C1(Nc2nccs2)Sc2ccccc2NC1=O (centres undefined)	n	32.7	n	n
O=C(O)c1nnn(-c2cc(C(F)(F)F)cc(C(F)(F)F)c2)c1-c1ccccc1	n	46	n	n
COc1cc(-c2nnn(CC(=O)N3CCOCC3)n2)cc(OC)c1OC	n	30	n	n
CCS(=O)(=O)N1Cc2ccccc2CC1C(=O)Nc1cccc(C)c1 (centres undefined)	n	n	n	n
COc1ccccc1NC(=O)Cn1nnc(-c2ccccc2NC(=O)c2cccs2)n1	n	n	n	n
CC(=O)Nc1ccccc1NS(=O)(=O)c1ccccc1[N+](=O)[O-]	n	n	n	n
CCN1C(=O)c2cccc3c(S(=O)(=O)Nc4ccccc4)ccc1c23	n	n	n	n
CC1CCC2(CC1)NC(=O)N(NC(=O)CCl)C2=O (centres undefined)	n	17	n	n
COc1ccc(/C=C(/NC(=O)c2ccc(C)cc2)C(=O)NCc2ccncc2)cc1	n	21	n	n
Cc1cccc(C)c1OCc1nnc(SCC(=O)Nc2ccccc2F)o1	n	n	n	n
SMILES	HCV NS3 hel inh	CTSL1 counter	EBNA-1 inhibitor	ZTA DNA inh
COc1ccc(C2CC(c3cccs3)=NN2C(=O)CCl)cc1OC (centres undefined)	n	58	n	n
COc1cc(C(=O)COC(=O)CNC(=O)C2CCCCC2)cc(OC)c1OC	n	36	n	n
Cc1nc2nc(C)c(NS(=O)(=O)c3cccs3)c(=O)n2[nH]1	n	n	n	n
Cc1ccc2c(c1)nnn2C1CCN(S(=O)(=O)c2ccc(C(=O)N(C)C)cc2)CC1	n	n	n	n
CC(C)(C)OC1NS(=O)(=O)OCC1NCOC(Cl)(Cl)Cl (centres undefined)	n	17	n	n
COc1ccc(CCNC(=O)c2ccccc2C(=O)NCCc2ccc(OC)c(OC)c2)cc1OC	x	n	n	n
COc1ccc(S(=O)(=O)n2nc(OC(=O)c3c(-c4ccccc4Cl)noc3C)cc2N)cc1	n	18	n	n
O=C(CNC(=O)c1ccc(Oc2ccccc2)cc1)OCc1ccc(Br)cc1	n	n	n	n
CCc1nnc2c3cnn(-c4ccccc4)c3ncn12	n	n	n	n
COc1ccc(C(=O)Nc2ccccc2C(=O)N(Cc2ccco2)C(C(N)=O)C(C)C)cc1 (centres undefined)	n	38.0	n	n
CC1=C(C(=O)OC(C)C)C(c2cncc(-c3ccc(F)cc3)c2)C(C#N)=C(N)O1 (centres undefined)	n	18.5	n	n
CC(OC(=O)c1ccc([N+](=O)[O-])s1)C(=O)Nc1ncc(Cl)cc1Cl (centres undefined)	n	27	n	n
O=C(CNC(=O)c1cccc(F)c1)OCC(=O)N1CCCc2ccccc21	n	20	n	n
Cc1ccc(-n2c(C)cc(/C=N/NC(N)=S)c2C)cc1	n	30.8	n	n
O=C(CSc1nccc(=O)[nH]1)N1N=C2/C(=C/c3ccco3)CCCC2C1c1ccco1 (centres undefined)	n	17	n	n
Cc1ccc(NC(=O)Nc2cccs2)cc1	n	n	n	n
